Results taken from ChEMBL document CHEMBL1138358, “Synthesis and in vivo antitumor evaluation of 2-methoxyestradiol 3-phosphate, 17-phosphate, and 3,17-diphosphate” (J Med Chem, 2007).

Legend:
DU-145 = assay: Cytotoxicity against human DU145 cells; format: functional
UACC-62 = assay: Cytotoxicity against human UACC62 cells; format: functional
MDA-MB-435 = assay: Cytotoxicity against human MDA-MB-435 cells; format: functional
SN12C = assay: Cytotoxicity against human SN12C cells; format: functional
SF-539 = assay: Cytotoxicity against human SF539 cells; format: functional
HCT-116 = assay: Cytotoxicity against human HCT116 cells; format: functional
HOP-62 = assay: Cytotoxicity against human HOP62 cells; format: functional
OVCAR-3 = assay: Cytotoxicity against human OVCAR-3 cells; format: functional
Plasma [1] = assay: Drug level in Sprague-Dawley rat plasma at 1 mg/kg, iv assessed as 2-methoxyestrone level after 5 mins; format: ADME, organism-based; set-up: dose 1 mg/kg, route intravenous; settings: in vivo
Summary of the method: (§1)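 Jugular-cannulated Sprague–Dawley rats were fasted overnight and given a single tail-vein dose in 45% (w/v) hydroxypropyl-β-cyclodextrin in water (0.5 mg/mL, 2 mL/kg). K-EDTA blood was drawn via the cannula and the plasma was frozen below −20 °C. Plasma was acidified with formic acid and analysed by negative-ion ESI LC-MS/MS (MRM). Standard curves were spiked into rat plasma.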

Plasma [2] = assay: Drug level in Sprague-Dawley rat plasma at 1 mg/kg, iv assessed as 2-methoxyestrone level after 30 mins; format: ADME, organism-based; set-up: dose 1 mg/kg, route intravenous; settings: in vivo, 0.5 h; summary of the method: as §1
Plasma [3] = assay: Drug level in Sprague-Dawley rat plasma at 1 mg/kg, iv assessed as 2-methoxyestradiol level after 5 mins; format: ADME, organism-based; set-up: dose 1 mg/kg, route intravenous; settings: in vivo; summary of the method: as §1
Plasma [4] = assay: Drug level in Sprague-Dawley rat plasma at 1 mg/kg, iv assessed as 2-methoxyestradiol level after 30 mins; format: ADME, organism-based; set-up: dose 1 mg/kg, route intravenous; settings: in vivo, 0.5 h; summary of the method: as §1
Plasma [5] = assay: Drug level in Sprague-Dawley rat plasma at 1 mg/kg, iv assessed as 2-methoxyestrone level after 15 mins; format: ADME, organism-based; set-up: dose 1 mg/kg, route intravenous; settings: in vivo, 0.25 h; summary of the method: as §1
[6] = Drug level in Sprague-Dawley rat plasma at 1 mg/kg, iv after 5 mins; format: ADME, organism-based; set-up: dose 1 mg/kg, route intravenous; summary of the method: as §1
Plasma [7] = assay: Drug level in Sprague-Dawley rat plasma at 1 mg/kg, iv assessed as 2-methoxyestradiol level after 120 mins; format: ADME, organism-based; set-up: dose 1 mg/kg, route intravenous; settings: in vivo, 2 h; summary of the method: as §1
Plasma [8] = assay: Drug level in Sprague-Dawley rat plasma at 1 mg/kg, iv assessed as 2-methoxyestrone level after 60 mins; format: ADME, organism-based; set-up: dose 1 mg/kg, route intravenous; settings: in vivo, 1 h; summary of the method: as §1
[9] = Drug level in Sprague-Dawley rat plasma at 1 mg/kg, iv after 60 mins; format: ADME, organism-based; set-up: dose 1 mg/kg, route intravenous; summary of the method: as §1
[10] = Drug level in Sprague-Dawley rat plasma at 1 mg/kg, iv after 30 mins; format: ADME, organism-based; set-up: dose 1 mg/kg, route intravenous; summary of the method: as §1
[11] = Drug level in Sprague-Dawley rat plasma at 1 mg/kg, iv after 120 mins; format: ADME, organism-based; set-up: dose 1 mg/kg, route intravenous; summary of the method: as §1
Plasma [12] = assay: Drug level in Sprague-Dawley rat plasma at 1 mg/kg, iv assessed as 2-methoxyestradiol level after 60 mins; format: ADME, organism-based; set-up: dose 1 mg/kg, route intravenous; settings: in vivo, 1 h; summary of the method: as §1
Plasma [13] = assay: Drug level in Sprague-Dawley rat plasma at 1 mg/kg, iv assessed as 2-methoxyestradiol level after 15 mins; format: ADME, organism-based; set-up: dose 1 mg/kg, route intravenous; settings: in vivo, 0.25 h; summary of the method: as §1
[14] = Drug level in Sprague-Dawley rat plasma at 1 mg/kg, iv after 15 mins; format: ADME, organism-based; set-up: dose 1 mg/kg, route intravenous; summary of the method: as §1
Plasma [15] = assay: Drug level in Sprague-Dawley rat plasma at 1 mg/kg, iv assessed as 2-methoxyestrone level after 120 mins; format: ADME, organism-based; set-up: dose 1 mg/kg, route intravenous; settings: in vivo, 2 h; summary of the method: as §1
[16] = test system: Lewis lung carcinoma cell line; assay: Antitumor activity against LLC cells inoculated in C57BL/6J mouse assessed as lung weight at 200 mg/kg, ip qd for 12 days; format: functional; settings: route intraperitoneal
Summary of the method: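 LLC cells in exponential growth were harvested by brief trypsinization (0.25% trypsin, 0.02% EDTA, 1 min, 37 °C), washed and resuspended at 5 × 10⁵ cells/mL in Ca²⁺/Mg²⁺-free PBS. Mice were housed under SPF conditions, with 10 per group. From day 3 after tumor cell injection, compound was given ip daily for 12 days. On day 15, mean lung weight was corrected for non-tumor-bearing lung weight. T/C = (A − C)/(B − C) versus vehicle (0.1 mL).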

[17] = test system: Lewis lung carcinoma cell line; assay: Antitumor activity against LLC cells inoculated in C57BL/6J mouse assessed as lung weight at 100 mg/kg, ip qd for 12 days; format: functional; settings: route intraperitoneal
Summary of the method: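 LLC cells in exponential growth were harvested by brief trypsinization (1 min, 37 °C), washed, and resuspended at 5 × 10⁵ cells/mL in Ca²⁺/Mg²⁺-free PBS before injection into SPF-housed mice. From day 3 after injection, groups of 10 mice were dosed ip daily for 12 days. On day 15, mean lung weight was corrected for non-tumor-bearing lung weight. T/C = (A − C)/(B − C).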

Row | SMILES | GI50 (DU-145) [µM] | GI50 (UACC-62) [µM] | GI50 (MDA-MB-435) [µM] | GI50 (SN12C) [µM] | GI50 (SF-539) [µM] | GI50 (HCT-116) [µM] | GI50 (HOP-62) [µM] | GI50 (OVCAR-3) [µM] | Cp (Plasma [1]) [ng/mL] | Cp (Plasma [2]) [ng/mL] | Cp (Plasma [3]) [ng/mL] | Cp (Plasma [4]) [ng/mL] | Cp (Plasma [5]) [ng/mL] | concentration at 5 min [6] [ng/mL] | Cp (Plasma [7]) [ng/mL] | Cp (Plasma [8]) [ng/mL] | concentration at 1 h [9] [ng/mL] | concentration at 0.5 h [10] [ng/mL] | concentration at 2 h [11] [ng/mL] | Cp (Plasma [12]) [ng/mL] | also measured
1 | CCOP(=O)(OCC)Oc1cc2c(cc1OC)[C@H]1CC[C@]3(C)[C@@H](OP(=O)(OCC)OCC)CC[C@H]3[C@@H]1CC2 | 13.8 | 11.5 | 56.2 | 16.6 | 19.5 | 20.4 | 21.9 | 55 | – | – | – | – | – | – | – | – | – | – | – | – | –
2 | CCOP(=O)(OCC)O[C@H]1CC[C@H]2[C@@H]3CCc4cc(O)c(OC)cc4[C@H]3CC[C@]12C | – | 14.4 | 13.2 | 17.4 | 19.5 | 19 | – | 15.1 | – | – | – | – | – | – | – | – | – | – | – | – | –
3 | COc1cc2c(cc1O)CC[C@@H]1[C@@H]2CC[C@]2(C)[C@@H](OP(=O)(O)O)CC[C@@H]12 | – | 38 | 20 | > 100 | 75.9 | 87.1 | – | – | 5 | 5 | 34.1 | 9.2 | 5 | 1320 | 5 | 5 | 21.2 | 138 | 6.9 | 5 | Cp (Plasma [13]): 15 ng/mL; concentration at 0.25 h [14]: 351 ng/mL; Cp (Plasma [15]): 5 ng/mL
4 | COc1cc2c(cc1OP(=O)([O-])O)CC[C@@H]1[C@@H]2CC[C@]2(C)[C@@H](O)CC[C@@H]12.[Na+] | 2.95 | 1.32 | 0.11 | 1.31 | 0.66 | 1.45 | 0.69 | 0.34 | 16.3 | 8.8 | 153.4 | 22.3 | 12.7 | 366 | 5 | 2.7 | 1.2 | 7.1 | < 1 | 5.3 | Activity [16]: 0.23 g; Activity [17]: 0.44 g; Cp (Plasma [13]): 57.3 ng/mL; concentration at 0.25 h [14]: 31.3 ng/mL; Cp (Plasma [15]): 5 ng/mL
5 | COc1cc2c(cc1O)CC[C@@H]1[C@@H]2CC[C@]2(C)C(=O)CC[C@@H]12 | – | – | – | – | – | – | – | – | – | – | – | – | – | – | 5 | – | – | – | – | – | –
6 | COc1cc2c(cc1OP(=O)(O)O)CC[C@@H]1[C@@H]2CC[C@]2(C)[C@@H](OP(=O)(O)O)CC[C@@H]12 | > 100 | > 100 | > 100 | > 100 | – | > 100 | > 100 | > 100 | – | – | – | – | – | – | – | – | – | – | – | – | –
7 | COc1cc2c(cc1O)CC[C@@H]1[C@@H]2CC[C@]2(C)[C@@H](O)CC[C@@H]12 [2-METHOXYESTRADIOL] | 1.8 | 0.36 | 0.08 | 0.95 | 0.32 | 0.47 | 0.7 | 0.21 | 6.3 | 5.4 | 764 | 44.7 | 5 | 764 | 5 | 5 | 11.3 | 44.7 | 5 | 11.3 | Activity [16]: 0.44 g; Cp (Plasma [13]): 168 ng/mL; concentration at 0.25 h [14]: 168 ng/mL; Cp (Plasma [15]): 5 ng/mL
